In ChEMBL document CHEMBL3870332, “Development of pharmacophore models for small molecules targeting RNA: Application to the RNA repeat expansion in myotonic dystrophy type 1” (Bioorg Med Chem Lett, 2016) one finds Activity and Kd data, which are given here for 7 compounds.

Active and inactive are the calls of the source. No cut-off for these calls is given here.

Data set [1] is described as follows: Binding affinity to biotinylated-r(CUG)12 RNA (unknown origin) assessed as disruption of r(CUG)12/His6-tagged MBNL1 complex at 50 uM incubated for 15 mins by TR-FRET assay. Put shortly: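 TR-FRET disruption of a preformed r(CUG)12–MBNL1 complex, method as described previously; each compound screened at a single 50 µM concentration.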
Data set [2] has as its system C2C12. Description: Binding affinity to r(CUG)800 RNA (unknown origin) expressed in mouse C2C12 cells assessed as increase in nucleocytoplasmic transport of mRNA at 12.5 to 50 uM measured after 20 to 24 hrs by luciferase reporter gene assay. It counts as cell-based. Put shortly:
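Run in C2C12 cells expressing a luciferase-encoding mRNA carrying 800 CUG repeats in the 3′ UTR. Nucleocytoplasmic export is read as luciferase turnover of a pro-luminescent substrate. Compounds tested at 50, 25 and 12.5 µM.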
In general terms: In a reporter assay the amount or activity of a reporter protein is the signal.

Data set [3] relates to C2C12. The data set can be described thus: Effect on luciferase expression in mouse C2C12 cells at 12.5 to 50 uM measured after 20 to 24 hrs by luminescence assay. It counts as functional, cell-based. Put shortly: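 Counterscreen in the same C2C12 luciferase line without CUG repeats, used to flag compounds that enhance luciferase translation non-specifically. Compounds tested at 50, 25 and 12.5 µM.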

Data set [4] has as its system HeLa. Description: Binding affinity to r(CUG)960 RNA (unknown origin) expressed in human HeLa cells co-expressing cTNT mini-gene assessed as reduction in deregulated cTNT exon5 alternative splicing at 100 uM measured after 20 to 24 hrs by RT-PCR analysis. Type of data set: cell-based.
The test system of data set [5] is HeLa. Description: Binding affinity to r(CUG)960 RNA (unknown origin) expressed in human HeLa cells co-expressing cTNT mini-gene assessed as reduction in deregulated cTNT exon5 alternative splicing at 10 uM measured after 20 to 24 hrs by RT-PCR analysis. Type of data set: cell-based.
A short description of data set [6]: Binding affinity to r(CUG)2 RNA (unknown origin) measured after 5 mins by fluorescence analysis.
Data set [7] in a line: Binding affinity to r(GC)20 RNA (unknown origin) measured after 5 mins by fluorescence analysis.
Data set [8] is described as follows: Binding affinity to tRNA (unknown origin) measured after 30 mins by fluorescence analysis.
A short description of data set [9]: Binding affinity to AT hairpin DNA (unknown origin) measured after 30 mins by fluorescence analysis.
A short description of data set [10]: Cytotoxicity against human HeLa cells expressing DM1 assessed as reduction in cell viability at 100 uM measured after 24 hrs by WST-1 assay. Type of data set: toxicity, cell-based. In general terms: Formazan colour is commonly taken as a measure of viable cells.
Data set [11] has as its system HeLa. Description: Increase in DMPK transcript level in human HeLa cells co-expressing DM1/DMPK and cTNT mini-gene at 100 uM measured after 20 to 24 hrs by RT-qPCR method. Type of data set: functional, cell-based. A general note: Real-time PCR tracks product formation cycle by cycle.

`O=C(Nc1ccc2c(c1)C(=O)N(c1ccccc1)C2=O)c1ccco1`: the Activity in data set [1] was > 20%. In addition, the result with C2C12 [2] and in the data set on C2C12 [3] was Active.
In the case of `Nc1ccc(-c2nc3ccc(-c4nc5ccc(N)cc5[nH]4)cc3[nH]2)cc1`, the Activity in data set [1] is > 20%.
On to `O=C(Nc1ccc(NC(=O)c2ccc(F)cc2)nc1)c1ccncc1`, for which the results for the Activity in data set [1] and in [10] were > 20% and “Non-Toxic”, respectively. The outcome with C2C12 [2], with HeLa [4] and with HeLa [5] was Active. Also, the Kd (as a rule, a measure of binding affinity in units of concentration) in [6] is 4.6 µM; in data set [7], > 30 µM; in data set [8], > 50 µM; in data set [9] it was > 50 µM.
For `O=C(Nc1ccccn1)c1cccc(OCc2cscn2)c1`, the Activity in data set [1] is > 20%; in [10], “Non-Toxic”. Moreover, the result with C2C12 [2], with HeLa [4], in the data set with HeLa [5] and in the data set with HeLa [11] was Active.
For the compound `O=C(Nc1ccc2[nH]c(-c3ccc(F)cc3)nc2c1)c1ccncc1`, the values for the Activity in [1] and in data set [10] were > 20% and “Non-Toxic”, respectively. The outcome in the data set on C2C12 [2] and in the data set on HeLa [4] was Active.
Consider `Cc1c(C(=O)Nc2ccccn2)sc2nc(-c3ccccc3)cn12`, for which the Activity in data set [1] was > 20%. Further, the result in the data set on C2C12 [2] and in the data set on C2C12 [3] was Active.
Regarding `O=C(Nc1ccc(-c2nc3ccccc3[nH]2)cc1)c1cccnc1`, the Activity in data set [1] was > 20%. The result in the data set with C2C12 [2] and in the data set on C2C12 [3] was Active.
